According to ChEMBL document CHEMBL1177846, “Benzylidene/2-chlorobenzylidene hydrazides: synthesis, antimicrobial activity, QSAR studies and antiviral evaluation” (Eur J Med Chem, 2010):
Calls of active or inactive are those of the source. The rule behind the calls is not given here.

tested on: Human alphaherpesvirus 2; assay: Antiviral activity against Herpes simplex virus 2 G infected in human HEL cells assessed as inhibition of virus-induced cytopathic effect after 3 days by MTS assay; format: functional, organism-based; conditions: strain G
Procedure, shortened: (§1)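 Confluent cell monolayers were infected with 100 CCID50 of virus and allowed 2 h adsorption at 37 °C. Virus was then removed and serial compound dilutions were added. Cultures were incubated at 37 °C for 3 days, until CPE was complete in the untreated virus control. EC50 was the concentration giving 50% inhibition of virus-induced CPE, by visual score or by MTS formazan cell viability.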

Row | Structure (SMILES) | inhibition
1 | Cc1ccc(C(=O)N/N=C/c2ccccc2)cc1 | inactive
2 | CCCCCCCCCCCCCCCC(=O)N/N=C/c1ccccc1Cl | inactive
3 | CCCCCCCCCCCC(=O)N/N=C/c1ccccc1Cl | inactive

tested on: Vesicular stomatitis virus; assay: Antiviral activity against VSV infected in human HeLa cells assessed as inhibition of virus-induced cytopathic effect after 3 days by MTS assay; format: functional, organism-based; conditions: 72 h; procedure, shortened: as §1

Row | Structure (SMILES) | EC50
4 | Nc1ncnc2c1ncn2C[C@H](O)CO [(S)-DHPA] | > 250 µM
5 | NC(=O)c1ncn([C@@H]2O[C@H](CO)[C@@H](O)[C@H]2O)n1 [RIBAVIRIN] | 17.2 µM

tested on: Coxsackievirus B4; assay: Antiviral activity against Coxsackie virus B4 infected in human HeLa cells assessed as inhibition of virus-induced cytopathic effect after 3 days by MTS assay; format: functional, organism-based; conditions: Enterovirus B, 72 h; procedure, shortened: as §1

Row | Structure (SMILES) | EC50
6 | Nc1ncnc2c1ncn2C[C@H](O)CO [(S)-DHPA] | > 250 µM
7 | NC(=O)c1ncn([C@@H]2O[C@H](CO)[C@@H](O)[C@H]2O)n1 [RIBAVIRIN] | 73.1 µM

tested on: Mammalian orthoreovirus 1; assay: Antiviral activity against Reovirus 1 infected in african green monkey Vero cells assessed as inhibition of virus-induced cytopathic effect after 3 days by MTS assay; format: functional, organism-based; conditions: not given; procedure, shortened: as §1

Row | Structure (SMILES) | inhibition
8 | Cc1ccc(C(=O)N/N=C/c2ccccc2)cc1 | inactive
9 | CCCCCCCCCCCCCCCC(=O)N/N=C/c1ccccc1Cl | inactive
10 | CCCCCCCCCCCC(=O)N/N=C/c1ccccc1Cl | inactive

tested on: Respiratory syncytial virus; assay: Antiviral activity against RSV infected in human HeLa cells assessed as inhibition of virus-induced cytopathic effect after 3 days by MTS assay; format: functional, organism-based; conditions: 72 h; procedure, shortened: as §1

Row | Structure (SMILES) | EC50
11 | Nc1ncnc2c1ncn2C[C@H](O)CO [(S)-DHPA] | > 250 µM
12 | NC(=O)c1ncn([C@@H]2O[C@H](CO)[C@@H](O)[C@H]2O)n1 [RIBAVIRIN] | 6.6 µM

tested on: Staphylococcus aureus; assay: Antibacterial activity against Staphylococcus aureus after 24 hrs by serial dilution method; format: functional; conditions: not given

Row | Structure (SMILES) | MBC | -logMIC
13 | Cc1ccc(C(=O)N/N=C/c2ccccc2)cc1 | >0.21 uM/ml | –
14 | CCCCCCCCCCCCCCCC(=O)N/N=C/c1ccccc1Cl | >0.127 uM/ml | 1.5
15 | CCCCCCCCCCCC(=O)N/N=C/c1ccccc1Cl | >0.148 uM/ml | –

tested on: Human alphaherpesvirus 1; assay: Antiviral activity against acyclovir-resistant […] kinase-deficient HSV1 KOS infected in human HEL cells assessed as inhibition of virus-induced cytopathic effect after 3 days by MTS assay; format: functional, organism-based; conditions: not given; procedure, shortened: as §1

Row | Structure (SMILES) | inhibition
16 | Cc1ccc(C(=O)N/N=C/c2ccccc2)cc1 | inactive
17 | CCCCCCCCCCCCCCCC(=O)N/N=C/c1ccccc1Cl | inactive
18 | CCCCCCCCCCCC(=O)N/N=C/c1ccccc1Cl | inactive

tested on: Felid alphaherpesvirus 1; assay: Antiviral activity against Feline herpesvirus 1 infected in […] cells assessed as inhibition of virus-induced cytopathic effect after 3 days by MTS assay; format: functional, organism-based; conditions: not given; procedure, shortened: as §1

Row | Structure (SMILES) | inhibition
19 | Cc1ccc(C(=O)N/N=C/c2ccccc2)cc1 | inactive
20 | CCCCCCCCCCCCCCCC(=O)N/N=C/c1ccccc1Cl | inactive
21 | CCCCCCCCCCCC(=O)N/N=C/c1ccccc1Cl | inactive

tested on: not listed separately; assay: Cytotoxicity against human HeLa cells after 3 days by MTS assay; format: cell-based; conditions: HeLa cells
Procedure, shortened: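 Uninfected HeLa cells were run in parallel with the antiviral assay and exposed to serial compound dilutions. CC50 is the 50% cytotoxic concentration from colorimetric formazan-based MTS cell viability.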

Row | Structure (SMILES) | CC50 at 72 h | MCC at 72 h
22 | Nc1ncnc2c1ncn2C[C@H](O)CO [(S)-DHPA] | > 250 µg/mL | > 250 µM
23 | NC(=O)c1ncn([C@@H]2O[C@H](CO)[C@@H](O)[C@H]2O)n1 [RIBAVIRIN] | > 250 µg/mL | > 250 µM

tested on: Escherichia coli; assay: Antibacterial activity against Escherichia coli after 24 hrs by serial dilution method; format: functional; conditions: not given

Row | Structure (SMILES) | MBC | -logMIC
24 | Cc1ccc(C(=O)N/N=C/c2ccccc2)cc1 | 0.052 uM/ml | –
25 | CCCCCCCCCCCCCCCC(=O)N/N=C/c1ccccc1Cl | 0.031 uM/ml | –
26 | CCCCCCCCCCCC(=O)N/N=C/c1ccccc1Cl | 0.009 uM/ml | 1.8

tested on: Vesicular stomatitis virus; assay: Antiviral activity against VSV infected in human HEL cells assessed as inhibition of virus-induced cytopathic effect after 3 days by MTS assay; format: functional, organism-based; conditions: not given; procedure, shortened: as §1

Row | Structure (SMILES) | inhibition
27 | Cc1ccc(C(=O)N/N=C/c2ccccc2)cc1 | inactive
28 | CCCCCCCCCCCCCCCC(=O)N/N=C/c1ccccc1Cl | inactive
29 | CCCCCCCCCCCC(=O)N/N=C/c1ccccc1Cl | inactive

tested on: Punta Toro virus; assay: Antiviral activity against Punta toro virus infected in african green monkey Vero cells assessed as inhibition of virus-induced cytopathic effect after 3 days by MTS assay; format: functional, organism-based; conditions: not given; procedure, shortened: as §1

Row | Structure (SMILES) | inhibition
30 | Cc1ccc(C(=O)N/N=C/c2ccccc2)cc1 | inactive
31 | CCCCCCCCCCCCCCCC(=O)N/N=C/c1ccccc1Cl | inactive
32 | CCCCCCCCCCCC(=O)N/N=C/c1ccccc1Cl | inactive

tested on: Influenza B virus; assay: Antiviral activity against influenza B virus infected in MDCK cells assessed as inhibition of virus-induced cytopathic effect after 3 days by MTS assay; format: functional, organism-based; conditions: not given; procedure, shortened: as §1

Row | Structure (SMILES) | inhibition
33 | Cc1ccc(C(=O)N/N=C/c2ccccc2)cc1 | inactive
34 | CCCCCCCCCCCCCCCC(=O)N/N=C/c1ccccc1Cl | inactive
35 | CCCCCCCCCCCC(=O)N/N=C/c1ccccc1Cl | inactive

tested on: Human respirovirus 3; assay: Antiviral activity against Parainfluenza 3 virus infected in african green monkey Vero cells assessed as inhibition of virus-induced cytopathic effect after 3 days by MTS assay; format: functional, organism-based; conditions: not given; procedure, shortened: as §1

Row | Structure (SMILES) | inhibition
36 | Cc1ccc(C(=O)N/N=C/c2ccccc2)cc1 | inactive
37 | CCCCCCCCCCCCCCCC(=O)N/N=C/c1ccccc1Cl | inactive
38 | CCCCCCCCCCCC(=O)N/N=C/c1ccccc1Cl | inactive

tested on: Bacillus subtilis; assay: Antibacterial activity against Bacillus subtilis after 24 hrs by serial dilution method; format: functional; conditions: not given

Row | Structure (SMILES) | MBC | -logMIC
39 | Cc1ccc(C(=O)N/N=C/c2ccccc2)cc1 | 0.21 uM/ml | –
40 | CCCCCCCCCCCCCCCC(=O)N/N=C/c1ccccc1Cl | 0.031 uM/ml | 1.49
41 | CCCCCCCCCCCC(=O)N/N=C/c1ccccc1Cl | 0.148 uM/ml | –

tested on: Coxsackievirus B4; assay: Antiviral activity against Coxsackie virus B4 infected in african green monkey Vero cells assessed as inhibition of virus-induced cytopathic effect after 3 days by MTS assay; format: functional, organism-based; conditions: not given; procedure, shortened: as §1

Row | Structure (SMILES) | inhibition
42 | Cc1ccc(C(=O)N/N=C/c2ccccc2)cc1 | inactive
43 | CCCCCCCCCCCCCCCC(=O)N/N=C/c1ccccc1Cl | inactive
44 | CCCCCCCCCCCC(=O)N/N=C/c1ccccc1Cl | inactive

tested on: Human alphaherpesvirus 1; assay: Antiviral activity against Herpes simplex virus 1 KOS infected in human HEL cells assessed as inhibition of virus-induced cytopathic effect after 3 days by MTS assay; format: functional, organism-based; conditions: not given; procedure, shortened: as §1

Row | Structure (SMILES) | inhibition
45 | Cc1ccc(C(=O)N/N=C/c2ccccc2)cc1 | inactive
46 | CCCCCCCCCCCCCCCC(=O)N/N=C/c1ccccc1Cl | inactive
47 | CCCCCCCCCCCC(=O)N/N=C/c1ccccc1Cl | inactive

tested on: Candida albicans; assay: Antifungal activity against Candida albicans after 48 hrs by serial dilution method; format: functional; conditions: not given
Procedure, shortened: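 Serial compound dilutions in Sabouraud dextrose broth (tube dilution), incubated 37 °C for 48 h. MIC was read as the lowest concentration with no growth.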

Row | Structure (SMILES) | MFC | -logMIC
48 | Cc1ccc(C(=O)N/N=C/c2ccccc2)cc1 | >0.21 uM/ml | –
49 | CCCCCCCCCCCCCCCC(=O)N/N=C/c1ccccc1Cl | >0.127 uM/ml | 2.1
50 | CCCCCCCCCCCC(=O)N/N=C/c1ccccc1Cl | >0.148 uM/ml | –

tested on: Influenza A virus; assay: Antiviral activity against influenza A virus H1N1 infected in MDCK cells assessed as inhibition of virus-induced cytopathic effect after 3 days by MTS assay; format: functional, organism-based; conditions: not given; procedure, shortened: as §1

Row | Structure (SMILES) | inhibition
51 | Cc1ccc(C(=O)N/N=C/c2ccccc2)cc1 | inactive
52 | CCCCCCCCCCCCCCCC(=O)N/N=C/c1ccccc1Cl | inactive
53 | CCCCCCCCCCCC(=O)N/N=C/c1ccccc1Cl | inactive

tested on: Influenza A virus; assay: Antiviral activity against influenza A virus H3N2 infected in MDCK cells assessed as inhibition of virus-induced cytopathic effect after 3 days by MTS assay; format: functional, organism-based; conditions: not given; procedure, shortened: as §1

Row | Structure (SMILES) | inhibition
54 | Cc1ccc(C(=O)N/N=C/c2ccccc2)cc1 | inactive
55 | CCCCCCCCCCCCCCCC(=O)N/N=C/c1ccccc1Cl | inactive
56 | CCCCCCCCCCCC(=O)N/N=C/c1ccccc1Cl | inactive

tested on: Feline coronavirus; assay: Antiviral activity against Feline caronavirus infected in […] cells assessed as inhibition of virus-induced cytopathic effect after 3 days by MTS assay; format: functional, organism-based; conditions: not given; procedure, shortened: as §1

Row | Structure (SMILES) | inhibition
57 | Cc1ccc(C(=O)N/N=C/c2ccccc2)cc1 | inactive
58 | CCCCCCCCCCCCCCCC(=O)N/N=C/c1ccccc1Cl | inactive
59 | CCCCCCCCCCCC(=O)N/N=C/c1ccccc1Cl | inactive

tested on: Aspergillus niger; assay: Antifungal activity against Aspergillus niger after 7 days by serial dilution method; format: functional; conditions: not given

Row | Structure (SMILES) | -logMIC | MFC
60 | Cc1ccc(C(=O)N/N=C/c2ccccc2)cc1 | 1.88 | >0.21 uM/ml
61 | CCCCCCCCCCCCCCCC(=O)N/N=C/c1ccccc1Cl | 1.27 | >0.127 uM/ml
62 | CCCCCCCCCCCC(=O)N/N=C/c1ccccc1Cl | 1.43 | >0.148 uM/ml

tested on: Vaccinia virus; assay: Antiviral activity against Vaccinia virus infected in human HEL cells assessed as inhibition of virus-induced cytopathic effect after 3 days by MTS assay; format: functional, organism-based; conditions: Orthopoxvirus vaccinia; procedure, shortened: as §1

Row | Structure (SMILES) | inhibition
63 | Cc1ccc(C(=O)N/N=C/c2ccccc2)cc1 | inactive
64 | CCCCCCCCCCCCCCCC(=O)N/N=C/c1ccccc1Cl | inactive
65 | CCCCCCCCCCCC(=O)N/N=C/c1ccccc1Cl | inactive

tested on: Sindbis virus; assay: Antiviral activity against Simbidis virus infected in african green monkey Vero cells assessed as inhibition of virus-induced cytopathic effect after 3 days by MTS assay; format: functional, organism-based; conditions: not given; procedure, shortened: as §1

Row | Structure (SMILES) | inhibition
66 | Cc1ccc(C(=O)N/N=C/c2ccccc2)cc1 | inactive
67 | CCCCCCCCCCCCCCCC(=O)N/N=C/c1ccccc1Cl | inactive
68 | CCCCCCCCCCCC(=O)N/N=C/c1ccccc1Cl | inactive
